Tests used:
[1] = humans; cited from earlier work
zebrafish haematopoiesis = assay: Haemoglobin; format: in vivo; conditions: zebrafish embryos; F1 starting from 0.4 µg/mL; haemoglobin staining and video
Outline: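 Shield-stage embryos were exposed to the formulation at 0.4 µg/mL and raised to the 20-somite stage, then given 0.003% (final) phenylthiourea to block pigmentation. They were then rinsed and fixed in 4% paraformaldehyde.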

[2] = powdered drugs, reported previously; cited from earlier work

Row | Structure (SMILES) | increase of bioavailability of CUR with concomitant PP vs CUR alone [1] [%] | effect on blood circulation / haematopoiesis (zebrafish haematopoiesis) | dissolution rate (release) of powdered drug [2]
1 | COc1cc(/C=C/C(=O)CC(=O)/C=C/c2ccc(O)c(OC)c2)ccc1O [CUR, Curcumin] | 2000 | did not affect haematopoiesis | less than 20%
2 | O=C(/C=C/C=C/c1ccc2c(c1)OCO2)N1CCCCC1 [PP, Piperine] |  | did not affect haematopoiesis | less than 20%

Reference: PMC10084868 (International Journal of Nanomedicine, 2023)
